SENP1 FRET inh: human SENP1 catalytic domain inhibitors, primary screen, biochemical, FRET, uHTS. Sentrin-specific protease 1 (Homo sapiens), Q9P0U3. recombinant SENP1 catalytic domain, CyPet-SUMO1-YPet FRET cleavage. inhibition, % at 10 µM. 0.21% of 360,000 active;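 active = inhibition at least 30% at 10 µM, raw YFP signal under a set limit, fluorescence ratio 0.5 to 1.5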;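 note: 0% = enzyme with DMSO and 100% = no enzyme wells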
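system = hSENP1 catalytic domain, recombinant | reagent = SFCypet-SUMO1-SFYpet substrate at 25 nM | doses = one dose per compound, 10 µM, 0.5% DMSO | incubation = enzyme reaction for 50 min at room temperature, dark | measured by = FRET, CFP and YFP emission | controls = no-enzyme low, enzyme-DMSO high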
FAS TE block: FAS thioesterase domain inhibitors, primary screen, biochemical, fluorescence intensity, uHTS | recombinant FAS-TE, OMFH fluorogenic substrate, fluorescence endpoint | inhibition, % at 15 µM | 0.67% of 360,000 active;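 active = compounds whose normalised, plate-corrected inhibition of enzyme fluorescence in the single-dose primary screen is 50% or more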;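 note: 0% = DMSO with enzyme and 100% = substrate without enzyme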
ADAM17 inh: ADAM17 inhibitors, primary screen, biochemical, QFRET; recombinant ADAM17, EDANS/DABCYL FRET peptide cleavage; inhibition, % at 6.95 µM; 0.83% of 370,000 active; AID 720648, 2013;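 active = inhibition above the mean of compounds lying between control limits plus 3 SD, set per campaign, cut at about 8.5% in these data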;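 note: 0% = DMSO-only wells as the low control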
ADAM10 inh: human ADAM10 inhibitors, primary screen, biochemical, QFRET, HTS. 0.62% of 370,000 active. recombinant ADAM10, EDANS/DABCYL FRET peptide cleavage, 3 h. AID 720582, 2013. inhibition, % at 7 µM;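 active = inhibition above a per-campaign cutoff equal to the mean of compounds falling between control-based bounds plus 3 SD, cut at about 20% in these data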;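 note: 0% = DMSO wells while the 100% control is not disclosed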
Target sequence (O14672 214-748 limits assumed): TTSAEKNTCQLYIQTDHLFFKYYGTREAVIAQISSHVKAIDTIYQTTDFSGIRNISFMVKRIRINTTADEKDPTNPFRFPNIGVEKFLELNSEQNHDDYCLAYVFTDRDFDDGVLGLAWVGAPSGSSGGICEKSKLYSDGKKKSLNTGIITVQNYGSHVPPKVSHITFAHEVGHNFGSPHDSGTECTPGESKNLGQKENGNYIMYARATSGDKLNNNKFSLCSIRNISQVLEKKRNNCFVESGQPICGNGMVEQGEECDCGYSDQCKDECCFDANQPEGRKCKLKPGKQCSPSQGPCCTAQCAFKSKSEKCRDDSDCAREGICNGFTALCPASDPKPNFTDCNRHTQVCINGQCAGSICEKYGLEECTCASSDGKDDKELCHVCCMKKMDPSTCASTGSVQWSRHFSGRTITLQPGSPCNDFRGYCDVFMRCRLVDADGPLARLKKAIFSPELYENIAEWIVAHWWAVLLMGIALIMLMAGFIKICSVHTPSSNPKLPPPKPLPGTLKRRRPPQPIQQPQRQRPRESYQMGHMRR
The depositor's hits bear a star; / = not tested or not shown. This is a sample that favours compounds with a hit; in the whole collection about 1.9% have one here.

SMILES	SENP1 FRET inh	FAS TE block	ADAM17 inh	ADAM10 inh
COC(=O)[C@H](C(C)C)N1CCc2nnn(Cc3ccc(C)cc3)c2-c2cc(F)ccc2S1(=O)=O	/	/	3	5
Cc1ccc(NC(=O)OC2CC3CC2[C@H]2CCCCN2[C@H]3Cc2ccccc2)cc1 (some centres not stated)	/	/	0	1
Nn1c(SCC(=O)N2CCOCC2)nnc1-c1cc(-c2ccc(F)cc2)n[nH]1	/	/	5	2
Cc1ccc(S(=O)(=O)N(C)C)cc1NC(=O)CSc1nc2ccccc2c(=O)n1CC1CCCO1 (configuration not stated)	1	6	2	4
COc1cc(OC)c(-c2c3cc(O)c(=O)cc-3oc3cc(O)c(O)cc23)cc1OC	88*	-189	-5	-14
CCCCCCCCN1CCS(=O)(=O)N(Cc2ccc(OC)cc2)C(C(=O)OC)C1 (configuration not stated)	/	/	5	9
CC(=O)c1ccc2c(c1)C1C=CCC1C(c1ccncc1)N2 (configuration not stated)	38*	2	-5	-8
Cc1ccc([N+](=O)[O-])cc1NC(=O)C1CCCC1	-1	15	-1	8
CC1=NN(c2ccccc2)C(=O)/C1=C/c1ccc(Cl)cc1	1	2	4	25*
CO/N=C/c1ccc(N2CCN(C(=O)c3ccc(Cl)cc3Cl)CC2)c([N+](=O)[O-])c1	1	23	7	20*
CCOc1ccc(NC(=O)c2ccc(NS(=O)(=O)c3cccc4cccnc34)cc2)cc1	0	18	0	0
C[C@@H]1C(c2cccc(Cl)c2)=NN(c2ccc(Br)cc2)[C@H]1C(=O)N1CCOC1=O	-44	56*	/	/
O=C(Nc1ccc([N+](=O)[O-])cc1)/C(=C/c1cccc([N+](=O)[O-])c1)NC(=O)C1CCCCC1	4	59*	0	3
O=C(CC1C=CCC1)OCCN1CCN(C2CN(Cc3cn(Cc4ccccc4Cl)nn3)S(=O)(=O)C2)CC1 (configuration not stated)	/	/	0	9
CCOc1ccc(CCNC(=O)c2ccc3c(=O)[nH]c4c(C(=O)NC(C)C)sc(=S)n4c3c2)cc1	48*	32	-3	-1
Cc1coc2c1C(=O)C(=O)c1c-2ccc2c(C)cccc12	-7	74*	/	/
COc1cc(/C=C2\SC(=S)N(NC(=O)c3ccncc3)C2=O)ccc1O	49*	-2	-1	-11
CCc1nnc(NS(=O)(=O)c2ccc(NC(=S)NC(=O)/C=C/c3ccc(C(C)C)cc3)cc2)s1	3	51*	/	/
CCn1c(=O)n2n(c1=O)[C@]1(C=C(C)C2)CN(Cc2ccc(OC)cc2OC)C(NC(=O)c2ccccc2)=N1	/	/	5	9
O=S1(=O)c2c(cccc2N2CCSCC2)Oc2ccccc2CN1Cc1cn(Cc2cccc(C(F)(F)F)c2)nn1	/	/	3	2
COc1ccc2c(c1)OC[C@H]1[C@H]2N2C(=O)c3cc(C)ccc3NC(=O)[C@@]2(C)[C@H]1c1ccccc1	-5	76*	/	/
CC[C@]1(c2ccccc2)C(=O)N(C(=O)OC)N1C(=O)OC	1	33	10*	9
Oc1ccc(N2CCN(C(c3cccs3)c3nnnn3CCc3ccccc3)CC2)cc1 (configuration not stated)	1	-5	2	21*
O=C(CSc1nnc(CNc2ccc(F)cc2)o1)N1c2ccccc2Sc2ccccc21	1	30	8	24*
CN1CCN(C(c2ccc(Br)cc2)c2cc(Cl)c3cccnc3c2O)CC1 (configuration not stated)	3	0	20*	24*
SMILES	SENP1 FRET inh	FAS TE block	ADAM17 inh	ADAM10 inh
C=CCN1[C@H](C#N)[C@@H](c2ccc(C#Cc3cccc(OC)c3)cc2)[C@H]1CO	/	/	-3	-14
N=C(N)c1ccc(/C=C/c2ccc(C(=N)N)cc2O)cc1	55*	-10	-29	-60
COC(CNS(=O)(=O)c1ccc(Cl)cc1)c1ccccc1 (configuration not stated)	2	0	0	2
CCCCCCCSc1ncnc2[nH]ncc12	0	-35	12*	19
C[C@H]1[C@@H](N(C)Cc2cccs2)CC[C@@]23CCCN2C(=O)CCC[C@@H]13	/	/	-2	0
Cc1cccc(C2=NN(c3ccc(Br)cc3)[C@@H](C(=O)N3CCOC3=O)[C@@H]2c2ccccc2)c1	-127	72*	/	/
Cc1ccc(N2C(=O)C3C(C2=O)N2C(c4cccs4)C4C(=O)N(c5ccc(C)cc5)C(=O)C4N2C3c2cccs2)cc1 (configuration not stated)	-2	84*	13*	12
Nc1ncnc2c1ncn2[C@@H]1O[C@H](C(=O)N[C@@H](CCc2ccccc2)C(=O)N2CCN(CC(=O)N3CCCC3)CC2)[C@@H](O)[C@H]1O	/	/	-6	-14
O=C1N/C(=N/Nc2ccccc2)S/C1=C\c1ccccc1	105*	1	4	6
COc1cccc(N2CCN(C(=O)c3ccc(CS(=O)Cc4ccccc4Cl)o3)CC2)c1 (configuration not stated)	0	-3	0	-5
COc1ccc(C(=O)NCc2ccc(C)cc2)cc1S(=O)(=O)N1CCCc2ccccc21	-1	21	18*	14
COC(=O)C1CN(Cc2cn(CCC3OCCO3)nn2)CCS(=O)(=O)N1Cc1ccc(F)cc1 (configuration not stated)	/	/	-5	-9
COC(=O)CSc1nnc(-c2ccc(NS(=O)(=O)c3ccc(Cl)s3)cc2)o1	/	/	0	0
O=C(COC(=O)c1ccccc1C(=O)c1ccccc1)Nc1ccc(SC(F)F)cc1	2	32	9.0*	16
COC(=O)[C@]12CCCCC=C1N(Cc1ccccc1)C(=O)[C@H](CC(=O)NCc1cccc3ccccc13)C2	1	13	5	4
CC1(C)Oc2ccc(C(=O)NCCCN3CCCC3)cc2NC1=O	/	/	1	2
COc1ccccc1N(CC(O)CN1CCCCC1)S(=O)(=O)c1ccc(C)cc1 (configuration not stated)	1	-2	0	8
O=C(CN(c1cccc(C(F)(F)F)c1)S(=O)(=O)c1ccc(Cl)c([N+](=O)[O-])c1)NCc1ccc(F)cc1	2	44	4	20*
CC(C)N1CCCCC(NC(=O)c2cccc(F)c2)C1=O (configuration not stated)	/	/	-1	2
Cn1cnc(C(=O)NCc2ccc(CNC(=O)OC(C)(C)C)cc2)c1C(=O)NCc1ccc(CNC(=O)OC(C)(C)C)cc1	1	12	11*	21*
O=C(C1=C[C@H](c2csc3ccccc23)C[C@H](OCc2ccc(CO)cc2)O1)N1CCN(Cc2ccc3c(c2)OCO3)CC1	0	35	8	21*
Cc1cc(C)n(-c2nc3ccccc3nc2N2CCN(S(=O)(=O)c3ccc4ccccc4c3)CC2)n1	-99	67*	-7	-24
COc1ccc(C(=O)OCCN(C)C2CN(Cc3cn(Cc4cccc(F)c4)nn3)S(=O)(=O)C2)cc1OC (configuration not stated)	/	/	-7	-12

High-throughput results from PubChem.
